One may read the MIC as the lowest concentration found to suppress growth.

In brackets after ≈: the same amount, converted by molar mass.

Our source for the MIC values is ChEMBL document CHEMBL1127623, “Synthesis and structure-activity relationships of the novel homopropargylamine antimycotics” (1994).

The test system of one assay is Sporothrix schenckii. Briefly: Tested in vitro for minimum inhibitory concentration against sporothrix schenck ii. In kind it is functional. The method, boiled down:
(§1)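 Serial dilutions were made from DMSO solutions into Sabouraud's dextrose broth (pH 6.5) in glass tubes. Inoculum was taken by spatula from Kimmig agar cultures grown 21 days at 30 °C. Incubation was 7 days at 30 °C. MIC was the lowest concentration at which growth was macroscopically undetectable.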

The subject of assay [1] is Candida albicans. Briefly: Tested in vitro for minimum inhibitory concentration against candida albicans 9. Format: functional. In short, it runs like this: (§2)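 Yeast broth dilution in malt extract broth (pH 4.8) in glass tubes, with compounds in DMSO serially diluted in medium. Blastospores came from cultures shaken about 30 h at 37 °C in yeast nitrogen base. Growth was read after 48 h at 30 °C. MIC was the lowest concentration without macroscopically visible growth.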

The test system of a further assay is Microsporum canis. Briefly: Tested in vitro for minimum inhibitory concentration against microsporum canis. Format: functional. In short, it runs like this:
as §1

The next assay deals with Candida parapsilosis. Briefly: Tested in vitro for minimum inhibitory concentration against candida parapsilosis 39. In kind it is functional. Particulars: Lodderomyces parapsilosis. The method, boiled down:
as §2

The subject of assay [2] is Candida albicans. Briefly: Tested in vitro for minimum inhibitory concentration against candida albicans 124. Format: functional. The method, boiled down: as §2
The test system of another assay is Aspergillus fumigatus. Briefly: Tested in vitro for minimum inhibitory concentration against Aspergillus fumigatus. Format: functional. In short, it runs like this: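 Tube dilution in Sabouraud's dextrose broth (pH 6.5). Compounds were dissolved in DMSO and serially diluted in medium. The inoculum was harvested by spatula from Kimmig agar cultures grown 21 days at 30 °C. Tubes were read after 72 h at 30 °C. MIC was the lowest concentration with no macroscopically detectable growth.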

In assay [3] the test system is Trichophyton mentagrophytes. Description: Tested in vitro for minimum inhibitory concentration against Trichophyton mentagrophytes.

In the case of `C=C(C#CC(C)(C)C)CN(C)Cc1cccc2ccccc12`, the minimal inhibitory concentration (MIC) was 1.56 µg/mL (≈ 5.35 µM) in the assay with Sporothrix schenckii; greater than 200 µg/mL in the assay on Candida albicans [1]; 0.5 µg/mL (≈ 1.72 µM) against Microsporum canis; 6.25 µg/mL (≈ 21.4 µM) with Candida parapsilosis; greater than 200 µg/mL against Candida albicans [2]; 50 µg/mL (≈ 172 µM) against Aspergillus fumigatus. The compound also gave an MIC in assay [3] of 0.05 µg/mL (≈ 0.172 µM).

As for `CC(C#CC(C)(C)C)CN(C)Cc1cccc2ccccc12` (configuration not stated), the MIC against Sporothrix schenckii is 12.5 µg/mL (≈ 42.6 µM); in the assay with Candida albicans [1] it was greater than 200 µg/mL; in the assay on Microsporum canis, 0.8 µg/mL (≈ 2.73 µM); with Candida parapsilosis, 200 µg/mL (≈ 682 µM); against Candida albicans [2] it was greater than 200 µg/mL; in the assay on Aspergillus fumigatus it was greater than 200 µg/mL. This compound had an MIC in assay [3] of 0.8 µg/mL (≈ 2.73 µM).

Take `CCC(C)(C)C#CCCN(C)Cc1cccc2ccccc12`: the minimal inhibitory concentration (MIC) with Sporothrix schenckii was 3.13 µg/mL (≈ 10.7 µM); in the assay on Candida albicans [1], 12.5 µg/mL (≈ 42.6 µM); with Microsporum canis, 0.01 µg/mL (≈ 0.0341 µM); against Candida parapsilosis, 1.56 µg/mL (≈ 5.32 µM); against Candida albicans [2] it was 50 µg/mL (≈ 170 µM); against Aspergillus fumigatus it was 0.1 µg/mL (≈ 0.341 µM). For the same compound, the MIC in assay [3] stood at 0.006 µg/mL (≈ 0.0204 µM).

As to `CN(CCC#CC(C)(C)C)Cc1cccc2ccccc12`, the minimum inhibitory concentration (MIC) with Sporothrix schenckii came to 3.13 µg/mL (≈ 11.2 µM); in the assay with Candida albicans [1], 50 µg/mL (≈ 179 µM); in the assay with Microsporum canis, 0.01 µg/mL (≈ 0.0358 µM); against Candida parapsilosis, 1.56 µg/mL (≈ 5.58 µM); in the assay with Candida albicans [2] it was 50 µg/mL (≈ 179 µM); in the assay on Aspergillus fumigatus, 0.1 µg/mL (≈ 0.358 µM). Further, the lowest concentration to inhibit growth in assay [3] (MIC) was 0.006 µg/mL (≈ 0.0215 µM).

On to `CCCC(C)(C)C#CCCN(C)Cc1cccc2ccccc12`, for which the MIC in the assay on Sporothrix schenckii turned out to be 1.56 µg/mL (≈ 5.07 µM); against Candida albicans [1], 12.5 µg/mL (≈ 40.7 µM); with Microsporum canis, 0.003 µg/mL (≈ 0.00976 µM); against Candida parapsilosis, 0.4 µg/mL (≈ 1.3 µM); in the assay with Candida albicans [2], 25 µg/mL (≈ 81.3 µM); against Aspergillus fumigatus, 0.05 µg/mL (≈ 0.163 µM). Also, 0.003 µg/mL (≈ 0.00976 µM) was the least that counted as inhibitory in assay [3] (MIC).

Consider `CC(C)(C)C#CCCOCc1cccc2ccccc12`, for which the minimal inhibitory concentration (MIC) is greater than 200 µg/mL in the assay on Sporothrix schenckii; 200 µg/mL (≈ 751 µM) against Candida albicans [1]; 0.4 µg/mL (≈ 1.5 µM) against Microsporum canis; greater than 200 µg/mL against Candida parapsilosis; greater than 200 µg/mL against Candida albicans [2]; 1.56 µg/mL (≈ 5.86 µM) against Aspergillus fumigatus. The compound also had an MIC in assay [3] of 0.4 µg/mL (≈ 1.5 µM).

Take `CN(CCC#CC(C)(C)C)CCc1cccc2ccccc12`: the MIC with Sporothrix schenckii came to 12.5 µg/mL (≈ 42.6 µM); against Candida albicans [1], 100 µg/mL (≈ 341 µM); in the assay with Microsporum canis, 3.13 µg/mL (≈ 10.7 µM); against Candida parapsilosis, 100 µg/mL (≈ 341 µM); with Candida albicans [2] it was 200 µg/mL (≈ 682 µM); in the assay with Aspergillus fumigatus it was 50 µg/mL (≈ 170 µM). The compound further yielded a minimal inhibitory concentration (MIC) in assay [3] of 0.8 µg/mL (≈ 2.73 µM).

In the case of `CN(CCCCC#CC(C)(C)C)Cc1cccc2ccccc12`, the MIC against Sporothrix schenckii is greater than 200 µg/mL; in the assay on Candida albicans [1], 200 µg/mL (≈ 650 µM); in the assay on Microsporum canis it was 25 µg/mL (≈ 81.3 µM); in the assay with Candida parapsilosis it was greater than 200 µg/mL; with Candida albicans [2], greater than 200 µg/mL; against Aspergillus fumigatus, greater than 200 µg/mL. This compound had a minimum inhibitory concentration (MIC) in assay [3] of 12.5 µg/mL (≈ 40.7 µM).

With `CN(CCC#CC(C)(C)c1ccccc1)Cc1cccc2ccccc12`, the MIC in the assay with Sporothrix schenckii is 3.13 µg/mL (≈ 9.17 µM); in the assay on Candida albicans [1] it was 6.25 µg/mL (≈ 18.3 µM); against Microsporum canis, 0.006 µg/mL (≈ 0.0176 µM); in the assay on Candida parapsilosis it was 0.4 µg/mL (≈ 1.17 µM); in the assay with Candida albicans [2] it was 12.5 µg/mL (≈ 36.6 µM); against Aspergillus fumigatus, 0.2 µg/mL (≈ 0.586 µM). The same compound yielded an MIC in assay [3] of 0.01 µg/mL (≈ 0.0293 µM).

Take `CCN(Cc1cccc2ccccc12)C(=O)OCCC#CC(C)(C)C`: the minimal inhibitory concentration (MIC) is greater than 200 µg/mL with Sporothrix schenckii; greater than 200 µg/mL in the assay on Candida albicans [1]; 100 µg/mL (≈ 296 µM) in the assay on Microsporum canis; 25 µg/mL (≈ 74.1 µM) in the assay with Candida parapsilosis; greater than 200 µg/mL against Candida albicans [2]; greater than 200 µg/mL against Aspergillus fumigatus. Besides, 100 µg/mL (≈ 296 µM) was the least that counted as inhibitory in assay [3] (MIC).

Consider `CC(CC#CC(C)(C)C)N(C)Cc1cccc2ccccc12` (configuration not stated), for which the MIC with Sporothrix schenckii is greater than 200 µg/mL; with Candida albicans [1], 200 µg/mL (≈ 682 µM); in the assay on Microsporum canis it was 1.56 µg/mL (≈ 5.32 µM); with Candida parapsilosis it was 100 µg/mL (≈ 341 µM); with Candida albicans [2], greater than 200 µg/mL; with Aspergillus fumigatus, greater than 200 µg/mL. Further, in assay [3], the MIC is 1.56 µg/mL (≈ 5.32 µM).

For `CCN(CCC#CC(C)(C)C)Cc1cccc2ccccc12`, the MIC against Sporothrix schenckii came to 12.5 µg/mL (≈ 42.6 µM); in the assay with Candida albicans [1] it was 50 µg/mL (≈ 170 µM); against Microsporum canis, 0.02 µg/mL (≈ 0.0682 µM); against Candida parapsilosis, 3.13 µg/mL (≈ 10.7 µM); with Candida albicans [2], 200 µg/mL (≈ 682 µM); with Aspergillus fumigatus, 0.2 µg/mL (≈ 0.682 µM). The compound also gave an MIC in assay [3] of 0.05 µg/mL (≈ 0.17 µM).

As for `CN(CC#CC(C)(C)C)Cc1cccc2ccccc12`, the MIC is greater than 200 µg/mL in the assay on Sporothrix schenckii; 200 µg/mL (≈ 754 µM) against Candida albicans [1]; 25 µg/mL (≈ 94.2 µM) against Microsporum canis; greater than 200 µg/mL with Candida parapsilosis; greater than 200 µg/mL against Candida albicans [2]; greater than 200 µg/mL in the assay on Aspergillus fumigatus. Further, in assay [3], 12.5 µg/mL (≈ 47.1 µM) was the least that counted as inhibitory (MIC).

In the case of `CN(CC#CC(C)(C)C)CCc1cccc2ccccc12`, the MIC in the assay on Sporothrix schenckii is 6.25 µg/mL (≈ 22.4 µM); against Candida albicans [1], 50 µg/mL (≈ 179 µM); against Microsporum canis it was 1.56 µg/mL (≈ 5.58 µM); with Candida parapsilosis, 50 µg/mL (≈ 179 µM); with Candida albicans [2], 100 µg/mL (≈ 358 µM); with Aspergillus fumigatus it was greater than 50 µg/mL. 1.56 µg/mL (≈ 5.58 µM) was the least that counted as inhibitory in assay [3] (MIC).

Consider `CN(CCCC#CC(C)(C)C)Cc1cccc2ccccc12`, for which the minimal inhibitory concentration (MIC) in the assay with Sporothrix schenckii was 1.56 µg/mL (≈ 5.32 µM); in the assay with Candida albicans [1], greater than 200 µg/mL; in the assay with Microsporum canis it was 0.2 µg/mL (≈ 0.682 µM); against Candida parapsilosis it was 0.8 µg/mL (≈ 2.73 µM); against Candida albicans [2] it was 200 µg/mL (≈ 682 µM); in the assay on Aspergillus fumigatus, 50 µg/mL (≈ 170 µM). Moreover, the lowest concentration to inhibit growth in assay [3] (MIC) was 0.05 µg/mL (≈ 0.17 µM).

`CN(C/C=C/C#CC(C)(C)C)Cc1cccc2ccccc12` [TERBINAFINE]: the MIC in the assay on Sporothrix schenckii came out at 0.4 µg/mL (≈ 1.37 µM); in the assay on Candida albicans [1], 6.25 µg/mL (≈ 21.4 µM); in the assay with Microsporum canis, 0.006 µg/mL (≈ 0.0206 µM); against Candida parapsilosis, 0.8 µg/mL (≈ 2.75 µM); in the assay on Candida albicans [2], 25 µg/mL (≈ 85.8 µM); in the assay with Aspergillus fumigatus, 0.8 µg/mL (≈ 2.75 µM). Besides, the MIC in assay [3] amounted to 0.003 µg/mL (≈ 0.0103 µM).
